Key:
Assay type in all cases: toxicity, cell-based
Fibroblast = test: Multiplex assay against human fibroblast
Procedure, shortened: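 Live cells were stained at seeding with Hoechst33342, BioTracker Green Microtubule Cytoskeleton Dye, MitoTracker Red and Annexin V Alexa Fluor 680. Following compound addition, they were imaged on a CQ1 microscope at 37°C and 5% CO2 and gated by CellPathfinder machine learning into Hoechst high-intensity objects or normal cells, with normal cells split into healthy, pyknosed or fragmented nuclei and pyknosed cells into mitotic or apoptotic. Tubulin, mitochondrial-mass and membrane-permeability phenotypes are per cents of healthy-nucleus cells.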

HEK-293T = test: Incucyte cell viability with HEK293T; conditions: human, 10 µM, compound concentration 10 uM; also: filed as whole numbers so only -1 and 0 and 1 occur
U2OS = test: Incucyte cell viability with U2OS; conditions: human, 10 µM, compound concentration 10 uM; also: filed as whole numbers so only -1 and 0 and 1 occur
[1] = 12 h, 1 µM, compound concentration 1 uM, replicate 1
[2] = 12 h, 1 µM, compound concentration 1 uM, replicate 2
[3] = 12 h, 10 µM, compound concentration 10 uM, replicate 1
[4] = 12 h, 10 µM, compound concentration 10 uM, replicate 2
[5] = 24 h, 1 µM, compound concentration 1 uM, replicate 1
[6] = 24 h, 1 µM, compound concentration 1 uM, replicate 2
[7] = 24 h, 10 µM, compound concentration 10 uM, replicate 1
[8] = 24 h, 10 µM, compound concentration 10 uM, replicate 2
[9] = 6 h, replicate number 1, timepoint 6 hours
[10] = 12 h, replicate number 1, timepoint 12 hours
[11] = 18 h, replicate number 1, timepoint 18 hours
[12] = 24 h, replicate number 1, timepoint 24 hours

## CNC(=O)c1cc(Oc2ccc(NC(=O)Nc3cc(C(C)(C)C)nn3-c3ccc4ncccc4c3)c(F)c2)ccn1 [REBASTINIB]
Fibroblast; [1]
  Population Apoptotic (%): 90%
  Population Fragmented Nuclei (%): 24%
  Population Healthy Nuclei (%): 66%
  Population Hoechst High Intensity Objects (%): 10%
  Population Membrane Permeable-Phenotype (%): 4%
  Population Mitochondria Different-Phenotype (%): 2%
  Population Mitotic Cells (%): 10%
  Population Normal (%): 89%
  Population Pyknosed Nuclei (%): 9%
  Population Tubulin-Different-Phenotype (%): 4%
  Total Cell Count: 237
Fibroblast; [2]
  Population Apoptotic (%): 40%
  Population Fragmented Nuclei (%): 56%
  Population Healthy Nuclei (%): 32%
  Population Hoechst High Intensity Objects (%): 38%
  Population Membrane Permeable-Phenotype (%): 26%
  Population Mitochondria Different-Phenotype (%): 6%
  Population Mitotic Cells (%): 60%
  Population Normal (%): 61%
  Population Pyknosed Nuclei (%): 10%
  Population Tubulin-Different-Phenotype (%): 26%
  Total Cell Count: 75
Fibroblast; [3]
  Population Apoptotic (%): 59%
  Population Fragmented Nuclei (%): 20%
  Population Healthy Nuclei (%): 59%
  Population Hoechst High Intensity Objects (%): 8%
  Population Membrane Permeable-Phenotype (%): 10%
  Population Mitochondria Different-Phenotype (%): 16%
  Population Mitotic Cells (%): 40%
  Population Normal (%): 91%
  Population Pyknosed Nuclei (%): 19%
  Population Tubulin-Different-Phenotype (%): 44%
  Total Cell Count: 238
Fibroblast; [4]
  Population Apoptotic (%): 85%
  Population Fragmented Nuclei (%): 54%
  Population Healthy Nuclei (%): 24%
  Population Hoechst High Intensity Objects (%): 45%
  Population Membrane Permeable-Phenotype (%): 0%
  Population Mitochondria Different-Phenotype (%): 37%
  Population Mitotic Cells (%): 14%
  Population Normal (%): 55%
  Population Pyknosed Nuclei (%): 21%
  Population Tubulin-Different-Phenotype (%): 50%
  Total Cell Count: 60
Fibroblast; [5]
  Population Apoptotic (%): 83%
  Population Fragmented Nuclei (%): 24%
  Population Healthy Nuclei (%): 64%
  Population Hoechst High Intensity Objects (%): 12%
  Population Membrane Permeable-Phenotype (%): 2%
  Population Mitochondria Different-Phenotype (%): 2%
  Population Mitotic Cells (%): 16%
  Population Normal (%): 87%
  Population Pyknosed Nuclei (%): 11%
  Population Tubulin-Different-Phenotype (%): 3%
  Total Cell Count: 239
Fibroblast; [6]
  Population Apoptotic (%): 33%
  Population Fragmented Nuclei (%): 56%
  Population Healthy Nuclei (%): 37%
  Population Hoechst High Intensity Objects (%): 30%
  Population Membrane Permeable-Phenotype (%): 5%
  Population Mitochondria Different-Phenotype (%): 10%
  Population Mitotic Cells (%): 66%
  Population Normal (%): 69%
  Population Pyknosed Nuclei (%): 5%
  Population Tubulin-Different-Phenotype (%): 31%
  Total Cell Count: 73
Fibroblast; [7]
  Population Apoptotic (%): 52%
  Population Fragmented Nuclei (%): 24%
  Population Healthy Nuclei (%): 57%
  Population Hoechst High Intensity Objects (%): 14%
  Population Membrane Permeable-Phenotype (%): 4%
  Population Mitochondria Different-Phenotype (%): 28%
  Population Mitotic Cells (%): 47%
  Population Normal (%): 85%
  Population Pyknosed Nuclei (%): 17%
  Population Tubulin-Different-Phenotype (%): 54%
  Total Cell Count: 229
Fibroblast; [8]
  Population Apoptotic (%): 70%
  Population Fragmented Nuclei (%): 52%
  Population Healthy Nuclei (%): 22%
  Population Hoechst High Intensity Objects (%): 33%
  Population Membrane Permeable-Phenotype (%): 33%
  Population Mitochondria Different-Phenotype (%): 44%
  Population Mitotic Cells (%): 30%
  Population Normal (%): 66%
  Population Pyknosed Nuclei (%): 25%
  Population Tubulin-Different-Phenotype (%): 44%
  Total Cell Count: 60
HEK-293T; 0 h, replicate number 2, timepoint 0 hours
  Growth Rate: 0
HEK-293T; [9]
  Growth Rate: 0
HEK-293T; [10]
  Growth Rate: 0
HEK-293T; [11]
  Growth Rate: 0
HEK-293T; [12]
  Growth Rate: 0
U2OS; 0 h, replicate number 1, timepoint 0 hours
  Growth Rate: 1
U2OS; [9]
  Growth Rate: 0
U2OS; 6 h, replicate number 2, timepoint 6 hours
  Growth Rate: 1
U2OS; [10]
  Growth Rate: 0
U2OS; [11]
  Growth Rate: 0
U2OS; [12]
  Growth Rate: 0

Reference: ChEMBL document CHEMBL4689842, “EUbOPEN Chemogenomics Library wave 1” (2021)
